# Screening results deposited in PubChem by several laboratories.
# Mdm2-MdmX inh – inhibitors of human Mdm2-MdmX association, primary screen, cell-based, luminescence, split luciferase, SaOS-2, uHTS. inhibition, % at 8 µM. SaOS-2 split-luciferase Mdm2/MdmX complementation. 3% of 330,000 active. AID 485346, 2010. Protein Mdm4 (Homo sapiens) + E3 ubiquitin-protein ligase Mdm2 (Homo sapiens), …;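 active = inhibition of at least 50% at 8 µM in the primary screen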
# Target sequence (O15151 whole entry, looked up): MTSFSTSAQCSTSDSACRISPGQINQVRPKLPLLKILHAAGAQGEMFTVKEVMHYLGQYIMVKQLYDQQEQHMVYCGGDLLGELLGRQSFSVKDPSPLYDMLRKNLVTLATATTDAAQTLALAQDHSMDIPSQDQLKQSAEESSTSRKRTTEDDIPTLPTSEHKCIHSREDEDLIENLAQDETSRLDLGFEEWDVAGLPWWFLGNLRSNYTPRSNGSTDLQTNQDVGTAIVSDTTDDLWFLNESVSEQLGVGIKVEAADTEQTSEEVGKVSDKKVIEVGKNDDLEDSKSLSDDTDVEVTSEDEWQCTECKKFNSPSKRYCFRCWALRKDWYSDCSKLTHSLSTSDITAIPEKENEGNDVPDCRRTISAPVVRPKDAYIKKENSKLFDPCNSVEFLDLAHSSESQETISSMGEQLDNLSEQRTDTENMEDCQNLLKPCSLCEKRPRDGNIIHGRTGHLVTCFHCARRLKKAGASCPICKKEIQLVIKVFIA
# Target sequence (Q00987 whole entry, looked up): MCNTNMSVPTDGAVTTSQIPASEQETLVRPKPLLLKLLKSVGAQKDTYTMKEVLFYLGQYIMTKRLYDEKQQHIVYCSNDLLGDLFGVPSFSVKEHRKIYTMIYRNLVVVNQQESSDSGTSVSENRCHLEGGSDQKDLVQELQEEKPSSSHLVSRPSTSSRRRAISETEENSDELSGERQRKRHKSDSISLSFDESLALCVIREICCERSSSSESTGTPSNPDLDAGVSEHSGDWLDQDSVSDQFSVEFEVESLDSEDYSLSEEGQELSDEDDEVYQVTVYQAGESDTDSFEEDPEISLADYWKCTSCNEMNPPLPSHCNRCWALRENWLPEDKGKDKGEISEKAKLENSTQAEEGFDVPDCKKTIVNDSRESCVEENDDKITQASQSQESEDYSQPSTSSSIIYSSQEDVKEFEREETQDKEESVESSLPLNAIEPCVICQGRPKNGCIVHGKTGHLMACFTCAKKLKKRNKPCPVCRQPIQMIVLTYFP
# T cruzi inh – inhibitors of intracellular T. cruzi growth, primary screen, luminescence, NIH3T3 host cells | T. cruzi beta-gal in NIH3T3, 90 h | inhibition, % (test concentration not listed) | 1.4% of 300,000 active;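 active = mean inhibition across valid replicates above about 55%, limit read from the data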;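 also: signal also drops with host cell toxicity which is not excluded here; 0% = plate median of DMSO wells and 100% = zero luminescence signal; higher percent means less beta-gal luminescence so fewer parasites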
#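 System: mouse NIH/3T3 fibroblasts infected with β-gal-expressing T. cruzi Tulahuen C4 / Input: NIH/3T3 cells, 5,000 per well / Buffer or medium: Low-serum DMEM with 2% FBS / Probe or stimulus: 5000 reporter trypomastigotes per well / Schedule: ≥90 h infection period, 3 h prior cell attachment / Measured by: GalScreen luminescence, 60 min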
# Calb FLC – C. albicans growth inhibition with fluconazole, primary screen, CaCi-2 strain, Alamar Blue fluorescence. C. albicans CaCi-2 (fluconazole-resistant clinical isolate) + fluconazole, 48 h. growth inhibition, % (test concentration not listed). 0.57% of 300,000 active;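 active = growth inhibition above about 58% in most replicates, limit read from the data, passing the limit was not always enough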;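 also: all wells also contain fluconazole at 8 µg/ml as a sub-toxic cotreatment; 0% = median of DMSO wells and 100% = median of geldanamycin control wells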
# Beta cell apopt – inhibitors of cytokine-induced beta cell apoptosis, primary screen, luminescence; protection from apoptosis, % (concentration not given with the values); INS-1E cytokine-induced death, ATP luminescence, 48 h; percent of positive-control rescue, neutral wells zero; 0.8% of 300,000 active;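 active = Every replicate reaches about 75%, or at least half do and their mean reaches it too, limit read from the data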;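 also: 0% = cytokine-treated negative control wells and 100% = positive control rescue; higher means more ATP so stronger rescue from cytokine killing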
# CSC inhib – cancer stem cell viability inhibitors, primary screen, luminescence. cancer stem cell-like cells viability. inhibition, % at 7.5 µM. 1.1% of 300,000 active. AID 2717, 2010; in the data active = inhibition above about 75%; tested in HMLE shEcad cells
# SKKanGAS inh – S. pyogenes SKKanGAS growth inhibitors in kanamycin, primary screen, streptokinase expression inhibitor project, SKKanGAS strain, BacTiter-Glo luminescence. inhibition, % at 7.5 µM. 1.3% of 300,000 active. 6 h;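 active = mean replicate score, as percent of positive control median, at least 50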;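 also: strain carries kanamycin resistance gene driven by streptokinase promoter and grows in 40 µg/ml kanamycin; loss of luminescence reflects streptokinase promoter inhibition or plain growth inhibition; 0% = median of DMSO wells and 100% = positive control at its reference dose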
# Starred values were filed as active, the others as inactive; u = inconclusive; x = not tested or not shown. Hits are enriched below; roughly 5.7% of the tested compounds scored in any of these assays.
SMILES,Mdm2-MdmX inh,T cruzi inh,Calb FLC,Beta cell apopt,CSC inhib,SKKanGAS inh
N#Cc1c(NC(=O)c2ccccc2)sc2c1CCCCC2,-218.1,12.4,-2.3,13.1,21.2,-7.8
CCOC(=O)c1sc(Nc2ccccc2)nc1C,-35.7,-11.7,0.1,-0.6,-4.1,-3.1
O=C(Cc1ccccc1)NCCS(=O)(=O)N1CCN(c2ccccc2)CC1,14.7,-2.9,1.1,-7.7,x,53.8*
CC1=C/C(=N\OS(=O)(=O)c2ccccc2)C(C(C)C)=CC1=O,x,x,x,u,62.0,x
Cc1ccc(NC(=O)CC2NCCNC2=O)cc1Cl (configuration not stated),1.5,0.4,119.7*,-3.5,-10.0,-2.3
CCN(CC)C(=O)Cn1cc(SCC(=O)NC)c2ccccc21,13.9,-8.1,2.5,-2.5,-4.6,-4.0
CCN(C1CCCCC1)S(=O)(=O)c1ccc(S(=O)(=O)NCc2ccncc2)cc1,23.4,-36.1,-9.3,102.6*,17.3,3.9
Cn1ncc(Cl)c1C(=O)NNC(=O)Nc1cccc2ccccc12,17.4,x,109.6*,-6.4,-5.3,x
Nc1nnc(SCC(=O)NC2CCCCC2)s1,12.9,-8.0,4.8,-1.5,-15.4,-1.6
CCOc1ccc(CCNC(=O)c2c(C)nn(-c3ccccc3)c2Cl)cc1OCC,15.8,-1.2,-4.8,0.5,-12.7,15.0
COc1ccc2cc(C(=O)C3CCCN(Cc4cnc(N5CCOCC5)s4)C3)ccc2c1 (configuration not stated),12.9,41.2,-11.2,-1.3,-2.8,-5.7
CCCCn1c(CCCNC(=O)c2ccco2)nc2ccccc21,-1.1,-6.3,5.6,x,-4.4,53.3*
CN(Cc1ccccc1)Cc1c[nH]c2ccccc12,22.0,55.3*,-10.4,4.0,22.5,-3.1
C=CCNC(=O)C1CCC(=O)N1S(=O)(=O)c1ccc(C)cc1 (configuration not stated),3.8,-16.0,41.5,x,-5.3,-0.4
O=S(=O)(N(Cc1ccccc1)[C@H](CO)Cc1ccccc1)N(Cc1ccccc1)[C@H](CO)Cc1ccccc1,36.2,x,x,-0.2,x,x
Cc1nn(Cc2ccc(Cl)cc2)c(C)c1NC(=O)c1cc(-c2ccc3c(c2)OCO3)on1,-5.9,56.5*,-6.6,25.5,83.3*,18.5
C[C@H]1CN([C@@H](C)CO)C(=O)Cc2cc(NS(C)(=O)=O)ccc2O[C@@H]1CN(C)Cc1ccc(Cl)c(Cl)c1,18.5,x,x,x,x,x
COc1cccc(C(=O)C(C#N)=C(SC)SC)c1,34.5,-17.9,-2.1,36.0,82.8*,2.1
COc1cccc(C(O)c2nccn2Cc2ccccc2)c1OC (configuration not stated),14.8,-9.5,7.8,-11.3,5.5,-2.6
O=C(CSc1ccc(-c2ccco2)nn1)c1ccccc1,-27.6,-2.2,-22.9,-9.8,6.6,3.7
CCCOc1ccc(N2C(=O)CC(N(CCc3ccc(OC)c(OC)c3)C(=S)Nc3ccccc3)C2=O)cc1 (configuration not stated),19.1,63.7*,13.7,47.6,67.9,20.3
COc1ccc(C(=O)NCc2cccnc2)cc1C(=O)NCc1cccnc1,-19.3,x,x,-2.4,-0.9,x
O=C(/C=C/c1ccncc1)c1cc(Cl)ccc1O,22.3,65.9*,-8.3,8.9,24.7,28.1
Cc1cccc(-c2oc3ccccc3c2C#CCCCCO)c1,30.2,13.1,-18.4,-1.4,100.9*,75.7*
Cc1ccccc1OCC(O)CN1CCN(CCN2C(=O)c3cccc4cccc(c34)C2=O)CC1 (configuration not stated),13.7,56.2*,41.3,10.1,25.2,12.9
SMILES,Mdm2-MdmX inh,T cruzi inh,Calb FLC,Beta cell apopt,CSC inhib,SKKanGAS inh
CC(C)NC(=O)COC(=O)c1cccc(NS(=O)(=O)/C=C/c2ccccc2)c1,0.2,2.1,102.8*,-4.3,-13.0,-1.0
C/C(=N\OCc1ccccc1C#N)c1cc2ccccc2o1,-17.8,-18.1,-0.8,-3.8,2.5,18.6
COC(=O)C1=NN(C(=O)c2ccc(Cl)cc2)C(O)(c2ccccc2)C1 (configuration not stated),18.1,-17.4,59.5*,-8.0,-3.5,-24.0
Cc1ccccc1-n1c(C)nnc1SCc1cc(=O)oc2ccc3ccccc3c12,15.9,11.0,22.2,4.8,3.6,-0.7
Cn1nc(CC(=O)Nc2ccc3c(c2)OCCO3)c2ccccc2c1=O,30.7,24.7,-6.6,75.4*,1.2,-0.6
CCOc1ccc(NC(=O)Nc2ccc3c(c2)N(C)C(=O)CS3)cc1,43.3,8.0,-0.5,x,-7.6,0.6
Cc1ccc(C(C)NC(=S)NC2CCCCC2)c(C)c1 (configuration not stated),10.8,2.5,u,6.8,7.1,3.4
COC1c2ccccc2C(=O)N1CCc1ccc(Cl)cc1 (configuration not stated),19.4,-7.0,17.4,x,-1.4,4.3
Cc1oc2cc(Br)c(O)c(Br)c2c1-c1ccccc1,x,-10.7,5.5,0.9,2.7,82.9*
CN1CCN(CCCNC(=O)c2ccc(/C=C3\Sc4ccccc4N(Cc4ccc(F)cc4)C3=O)cc2)CC1,x,u,70.8,x,x,14.9
O=[N+]([O-])c1ccc(O)c(/C=N/Nc2ccc(Cl)nn2)c1,40.2,83.8*,116.5*,110.0*,106.8*,101.6*
O=[N+]([O-])c1cc(Cl)ccc1N1CCCCC1,-9.8,-13.7,-8.6,-2.5,x,-18.8
CCOC(=O)c1[nH]c(C)c(C(=O)OCC)c1C,-1.4,-1.5,-2.4,x,-5.1,4.6
C/C(=N\Nc1ccc(Cl)c(C(=O)O)c1)c1ccccn1,6.0,-13.8,-3.6,-3.7,-10.1,0.7
O=C(NCCCN1CCCC1=O)c1ccc([N+](=O)[O-])s1,-6.8,60.1*,5.8,-1.4,-6.5,-5.3
O=[N+]([O-])c1ccc(N2CCCCC2)c(Cl)c1N1CCCCC1,3.5,14.6,-10.2,-5.3,9.7,92.7*
O=C(N/N=C/c1cc2c(cc1Br)OCO2)c1c[nH]c2ccccc12,-26.2,61.7*,-6.9,-3.0,-2.9,5.1
CC(C)CCNC(=O)C(c1ccc(O)cc1)N(Cc1ccco1)C(=O)CCC(=O)Nc1nccs1 (configuration not stated),4.3,12.1,1.0,-2.9,0.9,-3.1
Cc1cc2c(NCCc3ccccc3)ncnc2s1,-11.9,3.8,-5.2,107.6*,17.3,0.4
O=C(N/N=C/c1cc(Br)c(Br)o1)c1ccc2c(c1)OCCO2,-19.2,0.9,84.8*,-3.6,10.1,5.0
O=C(Nc1cc(S(=O)(=O)N2CCOCC2)ccc1-n1cncn1)c1ccc(Cl)cc1,-1.8,63.1*,9.8,-2.5,20.8,-12.0
